For orientation: inhibition means the relative decrease from the control value, in per cent.

Screen size: about 360,000 compounds; about 890 (0.25%) were called active. For the sample, actives were picked, then their nearest neighbours and some compounds at random. Values without a mark were called inactive.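 The calls were made as follows: active = inhibition at 20 µM, scaled per plate between control wells, above about 37% (limit read from the data); inactive = the rest.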

25 molecules from PubChem BioAssay AID588621 (Sanford-Burnham Center for Chemical Genomics, 2011) can be followed below.

For this assay, the target named is Tyrosine-protein phosphatase non-receptor type 5 (Homo sapiens) (UniProt P54829). In words: STEP phosphatase inhibitors, primary screen, biochemical, fluorescence intensity, uHTS (AID 588621).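 Also: 0% = DMSO with enzyme and substrate and 100% = substrate only without enzyme.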 As to conditions: recombinant STEP, OMFP fluorogenic substrate, at 20 µM, active compounds read high. In a few lines: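 System: isolated STEP enzyme; schedule: 20 min enzyme reaction at room temperature, protected from light; medium: Bis-Tris buffer pH 6.0, 2.5 mM DTT, 0.005% Tween 20; signal: fluorescence, 480/540 nm; dosing: single compound dose of 20 µM, 1% DMSO final; also added: OMFP substrate, 25 µM final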
Tyrosine-protein phosphatase non-receptor type 5 (Homo sapiens), sequence (P54829 whole entry, looked up): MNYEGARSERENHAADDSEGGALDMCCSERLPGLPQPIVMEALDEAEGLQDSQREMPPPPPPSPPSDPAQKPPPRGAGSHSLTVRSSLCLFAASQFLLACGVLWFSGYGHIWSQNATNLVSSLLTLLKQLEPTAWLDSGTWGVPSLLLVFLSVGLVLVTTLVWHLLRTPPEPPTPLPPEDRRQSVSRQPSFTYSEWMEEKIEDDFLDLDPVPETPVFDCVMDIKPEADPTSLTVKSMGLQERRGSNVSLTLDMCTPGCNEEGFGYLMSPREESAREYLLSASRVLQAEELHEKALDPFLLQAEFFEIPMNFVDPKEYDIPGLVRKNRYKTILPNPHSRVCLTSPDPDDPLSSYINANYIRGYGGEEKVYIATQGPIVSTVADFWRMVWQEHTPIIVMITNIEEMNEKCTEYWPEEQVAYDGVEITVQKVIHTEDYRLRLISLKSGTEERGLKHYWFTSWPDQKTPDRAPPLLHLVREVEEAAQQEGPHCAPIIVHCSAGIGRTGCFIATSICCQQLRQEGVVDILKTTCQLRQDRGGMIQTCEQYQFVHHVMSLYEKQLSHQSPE
For `COc1cccc(/C=C/C(=O)OCC(=O)N2CCCc3ccccc32)c1`, the inhibition was -1.7%.

For the molecule `COc1ccc2c(c1)CCc1c(C(=O)N3CCc4ccccc4C3)noc1-2`, the inhibition is -1%.

Turning to `CCCCNC1(C#N)CCN(Cc2ccccc2)CC1`, the inhibition was -2.5%.

Regarding `COc1ccc(CN2CCCC(CNC(=O)c3ccc(F)cc3)C2)cc1OC` (stereo not given), the inhibition is 0.7%.

On to `C=CC1=C(C(=O)O)N2C(=O)[C@@H](NC(=O)/C(=N\OCC(=O)O)c3csc(N)n3)[C@H]2SC1`, for which the inhibition is 85.4% (active).

With `CCc1ccccc1NC(=O)CN1CCN(C(=O)c2cc(C3CC3)nn2-c2ccccc2)CC1`, the inhibition is -3.2%.

For the molecule `CCc1c(C)sc(NC(=O)OC)c1C(=O)N1CCOCC1`, the inhibition is 10.1%.

As for `O=C1CCC(CCC(=O)N2CCCC(C(=O)c3ccc(Cl)cc3)C2)=NN1` (stereo not given), the inhibition is -3.2%.

For the molecule `CCc1nc2c(OCCC3CCCCC3)cccn2c1N(C)C(=O)c1ccco1`, the inhibition was 4.5%.

On to `Cc1ccc(-c2nnc(-c3ccc(NC(=O)c4cccs4)cc3)o2)cc1`, for which the inhibition was 54.4% (active).

Take `CCC1(C)N(O)C(C)(C)C(c2ccc(OC)cc2)=[N+]1[O-]` (stereo not given): the inhibition was -1.7%.

For `COc1cccc(COC(=O)C2CCN(S(=O)(=O)c3cccs3)CC2)c1OC`, the inhibition was 1.4%.

Take `O=C(CSC(=S)N1CCCCC1)c1c(F)cccc1F`: the inhibition is 87.8% (active).

`O=c1nc(N2CCOCC2)nc2n1CCO2`: the inhibition is 4.3%.

For the molecule `Cc1ccnc(N2CCN(C(=O)CSc3nc4ccccc4nc3N3CCCCC3)CC2)c1`, the inhibition is 7.7%.

Take `Cc1ccc(-c2csc(N3CCN(c4cc5c(cc4Cl)nc(-c4ccncc4)n5CCOCCO)CC3)n2)cc1`: the inhibition was 2.3%.

Turning to `CNC(=O)NC(=O)C(OC(=O)c1cccc(S(=O)(=O)N2CCCCC2)c1)c1ccccc1` (stereo not given), the inhibition is -0.2%.

On to `COc1cc(/C=N/NC(=O)c2cccnc2)ccc1OC(=O)c1cccc(Br)c1`, for which the inhibition was 1.7%.

In the case of `COc1ccc(C2COC(=O)C2=N)c(NC(=O)c2ccccc2)c1` (stereo not given), the inhibition is 1.3%.

On to `CCOc1cc(CO)ccc1OCC(=O)N1CCCCC1`, for which the inhibition was -1.4%.

Consider `CCN(CC)CCn1cnc2c1c(=O)n(CCOC(=O)c1cc(OC)c(OC)c(OC)c1)c(=O)n2C`, for which the inhibition is -2.8%.

Turning to `CCOc1ccc(N(CC(=O)NCC2CCCO2)S(=O)(=O)c2ccc(C)cc2)cc1` (stereo not given), the inhibition is 0.9%.

As for `Cc1ccc(S(=O)(=O)c2c[nH]c3ccc(C)cc3c2=O)cc1`, the inhibition is -0.1%.

In the case of `CCCc1nc(-c2cc3cc(C)ccc3[nH]c2=O)no1`, the inhibition was 3.2%.

Turning to `O=S(=O)(Nc1ccccc1Cl)c1cccc2nsnc12`, the inhibition was 52.9% (active).
